Experimental data gathered from unrelated publications.
Each line is one published result; the experiments were not run side by side.
DRD1: D(1A) dopamine receptor (DRD1, Homo sapiens, UniProt P21728)
Sterol carrier protein 2: Sterol carrier protein 2 (Aedes aegypti, UniProt Q86PR3)
BCHE: Cholinesterase (BCHE, Equus caballus, UniProt P81908)

Compound | target | assay | setting | measurement | value
CN(C)C(=O)COC(=O)c1cc(-c2ccc([C@H]3C[C@H]4C[C@@H]3CN4)cc2)c2ccc(-c3ccc(C(F)(F)F)cc3)cc2c1 | DRD1 | cell-free assay, radioligand |  | Ki | 1.4 to 2.2 µM
COc1cc(/C=C2\CCC/C(=C\c3cc(OC)c(OC)c(OC)c3)C2=O)cc(OC)c1OC | Sterol carrier protein 2 | ligand displacement, fluorescence |  | EC50 | 12.1 µM
CC=C1[C@H]2C=C(C)C[C@]1(N(C)C)c1ccc(OC)nc1C2 | BCHE | enzyme activity, inhibitor, Ellman |  | IC50 | 1350 µM
C[C@H]1c2c[nH]c3cccc(c23)S[C@H]1C(=O)O | trpS (Geobacillus stearothermophilus, UniProt P00953) | binding, ITC |  | Kd | 3.1 µM
O=S(=O)(O)c1ccc(-c2c3nc(c(-c4ccc(S(=O)(=O)O)cc4)c4ccc([nH]4)c(-c4ccc(S(=O)(=O)O)cc4)c4nc(c(-c5ccc(S(=O)(=O)O)cc5)c5ccc2[nH]5)C=C4)C=C3)cc1 | Galectin-7 (LGALS7, Homo sapiens, UniProt P47929) | binding |  | Kd | 9.5 µM
CNc1nc(C#Cc2ccc(Cl)s2)nc2c1ncn2[C@@H]1O[C@H](C(=O)OC)[C@@H](O)[C@H]1O | Sodium-dependent serotonin transporter (SLC6A4, Homo sapiens, UniProt P31645) | ligand displacement, radioligand | cell membranes | Ki | > 10 µM
N[C@H]1C[C@@H](CO)[C@H](c2ccc(-c3cc(C(=O)O)cc4cc(-c5ccc(C(F)(F)F)cc5)ccc34)cc2)C1 | DRD1 | cell-free assay, radioligand |  | Ki | 1.4 to 2.2 µM
O=c1c(O)c(-c2ccc(O)c(O)c2)oc2cc(O)cc(O)c12 | Sterol carrier protein 2 | ligand displacement |  | EC50 | 18.4 µM
CC(CCc1ccc(O)cc1)NCCc1ccc(O)c(O)c1 (stereo not drawn) | DRD1 | cAMP, agonist, TR-FRET |  | EC50 | 13 µM
O=c1c(O)c(-c2ccc(O[C@@H]3O[C@H](CO)[C@@H](O)[C@H](O)[C@H]3O)c(O)c2)oc2cc(O)cc(O)c12 | BCHE | enzyme activity, inhibitor |  | Ki | 0.0281 µM
CC=C1[C@H]2C=C(C)C[C@]1(N(C)C)c1ccc(=O)[nH]c1C2 | BCHE | enzyme activity, inhibitor, Ellman |  | IC50 | 224 µM
CNC[C@H](O)c1cccc(O)c1 | DRD1 | cAMP, agonist, TR-FRET |  | EC50 | 2.8 µM
